From ChEMBL document CHEMBL1141356, “Derrubone, an inhibitor of the Hsp90 protein folding machinery” (J Nat Prod, 2007)
One block for each compound: values may come before it. The source made the active and inactive calls. The calls are words filed in the database; no cut-off is given here.

Legend:
[1] = Inhibition of Hsp90
In short: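 Thermally denatured firefly luciferase refolded in rabbit reticulocyte lysate at room temperature. Run in triplicate and repeated at least twice; luminescence read with 10 s integration. IC50 is the concentration that cuts recovery of luciferase activity by 50% versus DMSO. Linearity checked by anti-luciferase Western blot over the time course.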

[2] = Effect on binding of Hsp90 to HR1 relative to control
Bos taurus = species on record: Bos taurus; assay: Inhibition of ATPase activity of bovine Hsp70 at upto 400 uM
In short: (§1)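 Intrinsic ATPase measured with purified chaperone (bovine Hsp70 or bacterial DnaK, 1 µM) and 1 mM ATP, 3 h at 37 °C, compound or DMSO. Malachite green-molybdate added, then quenched with 3% sodium citrate; absorbance read at 620 nm. Compound tested up to 400 µM. Result is % of solvent control, mean of triplicates.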

[3] = Inhibition of ATPase activity of bacterial DnaK at upto 400 uM; in short: as §1
Heat shock protein HSP90 [4] = target: T1, Heat shock protein HSP90 (Homo sapiens, UniProt P07900+P08238); assay: Inhibition of Hsp90 in human MCF7 cells assessed as induction of Akt degradation after 36 hrs by Western blot analysis; type: cell-based
In short: (§2)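 MCF-7 cells grown in DMEM:Ham's F-12 (1:1) with nonessential amino acids, 2 mM L-glutamine, antibiotics and 10% FBS. Seeded at 1 × 10^6 per dish, attached overnight, treated with varying concentrations for 36 h at 37 °C, 5% CO2. Harvested for Western blot of client proteins. Controls were GA 500 nM and DMSO.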

Oryctolagus cuniculus [5] = species on record: Oryctolagus cuniculus; assay: Inhibition of Hsp90-dependent activation of heme-regulated Eif2-alpha kinase in heme-deficient rabbit reticulocyte lysate at 100 uM
Oryctolagus cuniculus [6] = species on record: Oryctolagus cuniculus; assay: Inhibition of Hsp90-dependent luciferase refolding in rabbit reticulocyte at 100 uM after 20 mins
Heat shock protein HSP90 [7] = target: T1, Heat shock protein HSP90; assay: Inhibition of Hsp90 in human MCF7 cells assessed as induction of actin degradation after 36 hrs by Western blot analysis; type: cell-based; in short: as §2
Heat shock protein HSP90 [8] = target: T1, Heat shock protein HSP90; assay: Inhibition of Hsp90 in human MCF7 cells assessed as induction of Raf degradation after 36 hrs by Western blot analysis; type: cell-based; in short: as §2
MCF7 = assay: Antiproliferative activity against human MCF7 cells expressing ERalpha; type: functional, cell-based
In short: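 MCF-7 cells (ERα-positive human breast cancer) grown in 1:1 DMEM:Ham's F-12 with nonessential amino acids, 2 mM L-glutamine, streptomycin, penicillin and 10% FBS at 37 °C, 5% CO2. Antiproliferative IC50 derived from three separate experiments, each run in triplicate.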

Heat shock protein HSP90 [9] = target: T1, Heat shock protein HSP90; assay: Inhibition of Hsp90 in human MCF7 cells assessed as induction of Her2 degradation after 36 hrs by Western blot analysis; type: cell-based
SK-BR-3 = assay: Antiproliferative activity against human SkBr3 cells ERalpha-negative and overexpressing Her2
Heat shock protein HSP90 [10] = target: T1, Heat shock protein HSP90; assay: Inhibition of Hsp90 in human MCF7 cells assessed as induction of ERalpha degradation after 36 hrs by Western blot analysis; type: cell-based; in short: as §2
Oryctolagus cuniculus [11] = species on record: Oryctolagus cuniculus; assay: Inhibition of Hsp90-dependent maturation and activation of heme-regulated eIF2-alpha kinase in heme-deficient rabbit reticulocyte lysate at 100 uM
Heat shock protein HSP90 [12] = target: T1, Heat shock protein HSP90; assay: Inhibition of Hsp90 in human SkBr3 cells assessed as induction of Her2 degradation by ELISA; type: cell-based
In short: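 SkBr3 cells seeded at 3000/well, attached overnight, then treated 24 h. Washed with ice-cold PBS/1% Tween and fixed with -20 °C methanol, 10 min at 4 °C. Blocked in 5% BSA/PBST 1 h. Rabbit anti-Her2 (1:500) overnight at 4 °C, then HRP anti-rabbit (1:1000) 2 h at rt; chemiluminescence read. IC50 from three experiments in triplicate.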

[13] = Inhibition of Hsp90 in cell based assay

Activity [1]: inactive
SMILES: CC1(C)C=Cc2c(cc3occ(-c4ccc5c(c4)OCO5)c(=O)c3c2O)O1

Activity [1]: inactive
SMILES: COc1cc(OC)c2c(=O)c(-c3ccc4c(c3)OCO4)coc2c1

Activity [1]: inactive
SMILES: COc1cc(OC)c2c(OC)c(-c3ccc4c(c3)OCO4)c(=O)oc2c1

Activity [1]: inactive
SMILES: COc1ccc(-c2c(O)c3c(OC)c4c(cc3oc2=O)OC(C)(C)C=C4)cc1

IC50 [1]: < 100 nM
Activity [2]: 80%
SMILES: COC1=C2C[C@@H](C)C[C@H](OC)[C@H](O)[C@@H](C)/C=C(\C)[C@H](OC(N)=O)[C@@H](OC)/C=C\C=C(/C)C(=O)NC(=CC1=O)C2=O (stereo in doubt) [GELDANAMYCIN]

SMILES: CC(C)=CCc1c(O)cc2occ(-c3ccc4c(c3)OCO4)c(=O)c2c1O [DERRUBONE]
Activity (Bos taurus): inactive
Activity [3]: inactive
Activity (Heat shock protein HSP90 [4]): Active
Activity (Oryctolagus cuniculus [5]): Active
IC50 [1]: 230 nM
Activity (Oryctolagus cuniculus [6]): Active
Activity (Heat shock protein HSP90 [7]): Active
Activity (Heat shock protein HSP90 [8]): Active
IC50 (MCF7): 9 µM
Activity (Heat shock protein HSP90 [9]): Active
Activity [2]: 46%
IC50 (SK-BR-3): 12 µM
Activity (Heat shock protein HSP90 [10]): Active
Activity (Oryctolagus cuniculus [11]): Active
IC50 (Heat shock protein HSP90 [12]): 14 µM

IC50 [13]: 500 µM
SMILES: CO[C@@H]1[C@@H](OC(N)=O)[C@@H](O)[C@H](Oc2ccc3c(O)c(NC(=O)c4ccc(O)c(CC=C(C)C)c4)c(=O)oc3c2C)OC1(C)C [NOVOBIOCIN]

IC50 [1]: < 100 nM
SMILES: C[C@@H]1C[C@H]2O[C@@H]2C=C/C=C/C(=O)Cc2c(Cl)c(O)cc(O)c2C(=O)O1 [RADICICOL]
